In ChEMBL document CHEMBL5038571, “Design and Synthesis of EZH2-Based PROTACs to Degrade the PRC2 Complex for Targeting the Noncatalytic Activity of EZH2” (J Med Chem, 2021):
Active and inactive are the calls of the source. No cut-off for these calls is given here.

Key:
[1] = target: T1, Protein cereblon/Histone-lysine N-methyltransferase EZH2 (Homo sapiens) (UniProt Q15910+Q96SW2); test: PROTAC activity at CRBN E3 ligase/EZH2 in PRC2 complex in human WSUDLCL2 cells assessed as reduction in H3K27me3 protein level at 1 uM measured after 48 to 72 hrs by Western blot analysis; type: cell-based; conditions: time 48-72 hrs
T1 sequence (Q15910 whole entry, looked up): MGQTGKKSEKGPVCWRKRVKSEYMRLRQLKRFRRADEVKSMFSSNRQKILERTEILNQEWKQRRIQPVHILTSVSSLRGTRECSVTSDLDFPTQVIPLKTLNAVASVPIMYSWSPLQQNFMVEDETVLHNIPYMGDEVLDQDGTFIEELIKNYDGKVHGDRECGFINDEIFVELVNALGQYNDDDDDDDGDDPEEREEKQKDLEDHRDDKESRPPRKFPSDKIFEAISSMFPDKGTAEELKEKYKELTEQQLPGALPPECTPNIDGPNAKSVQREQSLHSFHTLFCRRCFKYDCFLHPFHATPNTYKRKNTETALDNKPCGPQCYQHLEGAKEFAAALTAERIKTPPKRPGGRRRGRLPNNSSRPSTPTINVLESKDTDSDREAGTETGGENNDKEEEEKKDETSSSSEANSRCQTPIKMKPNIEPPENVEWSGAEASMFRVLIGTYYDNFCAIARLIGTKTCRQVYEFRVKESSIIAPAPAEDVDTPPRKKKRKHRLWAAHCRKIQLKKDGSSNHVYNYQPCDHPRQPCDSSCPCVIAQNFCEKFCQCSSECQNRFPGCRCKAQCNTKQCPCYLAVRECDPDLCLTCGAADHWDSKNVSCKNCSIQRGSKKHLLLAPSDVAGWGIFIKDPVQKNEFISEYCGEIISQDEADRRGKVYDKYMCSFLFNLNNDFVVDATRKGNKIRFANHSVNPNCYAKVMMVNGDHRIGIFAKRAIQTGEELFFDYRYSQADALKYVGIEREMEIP
T1 sequence (Q96SW2 whole entry, looked up): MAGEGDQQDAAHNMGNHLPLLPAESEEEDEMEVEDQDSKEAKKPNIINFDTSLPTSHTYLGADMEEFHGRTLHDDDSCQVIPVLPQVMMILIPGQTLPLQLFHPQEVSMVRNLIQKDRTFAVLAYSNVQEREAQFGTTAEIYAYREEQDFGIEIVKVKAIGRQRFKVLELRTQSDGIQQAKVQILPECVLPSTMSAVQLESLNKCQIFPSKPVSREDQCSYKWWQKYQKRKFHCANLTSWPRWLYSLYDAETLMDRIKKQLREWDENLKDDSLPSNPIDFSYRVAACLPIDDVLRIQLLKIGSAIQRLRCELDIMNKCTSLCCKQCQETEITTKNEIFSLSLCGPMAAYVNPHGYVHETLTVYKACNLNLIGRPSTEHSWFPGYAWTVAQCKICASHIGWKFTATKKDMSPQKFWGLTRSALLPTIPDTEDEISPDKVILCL

[2] = target: Histone-lysine N-methyltransferase EZH2 (Homo sapiens, UniProt Q15910); type: cell-based, Sf9
Chain of Histone-lysine N-methyltransferase EZH2 (Q15910 whole entry): as the sequence (Q15910 whole entry, looked up) above

[3] = test system: WSUDLCL2; test: Antiproliferative activity against human WSUDLCL2 cells harboring EZH2-Y641F mutant assessed as inhibition of cell growth incubated for 3 to 7 days by optical microscopic analysis (Rvb= 4.92 uM); type: functional, cell-based
[4] = target: T1, Protein cereblon/Histone-lysine N-methyltransferase EZH2 (Homo sapiens); test: PROTAC activity at CRBN E3 ligase/EZH2 in PRC2 complex in human WSUDLCL2 cells assessed as effect on EZH2 mRNA expression at 1 uM incubated for 48 hrs by RT-qPCR analysis; type: cell-based
Procedure, shortened: (§1)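 WSU-DLCL-2 cells treated 48 h with 1 μM compound. Total RNA extracted with Trizol and reverse-transcribed. SYBR qPCR run as 95 °C 30 s, then 40 cycles of 95 °C 6 s and 60 °C 20 s. PRC2 subunit mRNA normalized to the DMSO-treated group; mean SD, t-test.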

[5] = target: T1, Protein cereblon/Histone-lysine N-methyltransferase EZH2 (Homo sapiens); test: PROTAC activity at CRBN E3 ligase/EZH2 in PRC2 complex in human WSUDLCL2 cells assessed as downregulation of EED expression at 1 uM pretreated with EED226 for 4 hrs followed by compound addition and measured after 48 hrs by Western blot analysis; type: cell-based
Procedure, shortened: (§2)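 WSU-DLCL-2 cells pretreated 4 h with the named inhibitor, then compound added and incubated a further 48 h. EZH2, SUZ12, EED and RbAp48 measured by western blot (nitrocellulose transfer, skim-milk block, primary antibody overnight at 4 °C, chemiluminescent detection).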

[6] = test system: WSUDLCL2; test: Inhibition of PRC2 in human WSUDLCL2 cells assessed as suppression H3K27 trimethylation at 10 uM incubated for 48 hrs by Western blot analysis; type: cell-based
Procedure, shortened: (§3)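 Lysates run on SDS-PAGE and transferred to nitrocellulose. Membranes blocked with 5% skim milk for 2 h, primary antibody applied overnight at 4 °C, then secondary antibody and chemiluminescent detection of histone H3 methylation marks.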

[7] = test system: A549; test: Upregulation of […] mRNA expression in human […] cells at 5 uM incubated for 48 hrs by qRT-PCR analysis; type: functional, cell-based
Procedure, shortened: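 A549 cells treated 48 h. Trizol RNA extraction, reverse transcription, SYBR qPCR (95 °C 30 s; 40 cycles of 95 °C 6 s, 60 °C 20 s). mRNA normalized to DMSO-treated cells; mean ± SD of three independent experiments.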

[8] = target: T1, Protein cereblon/Histone-lysine N-methyltransferase EZH2 (Homo sapiens); test: PROTAC activity at CRBN E3 ligase/EZH2 in PRC2 complex in human WSUDLCL2 cells assessed as downregulation of EZH2 expression at 1 uM pretreated with MG-132 for 4 hrs followed by compound addition and measured after 48 hrs by Western blot analysis; type: cell-based; procedure, shortened: as §2
[9] = target: T1, Protein cereblon/Histone-lysine N-methyltransferase EZH2 (Homo sapiens); test: PROTAC activity at CRBN E3 ligase/EZH2 in PRC2 complex in human SK-OV-3 cells assessed as induction of EZH2 degradation by measuring reduction in EZH2 protein level at 1 uM incubated for 48 hrs by Western blot analysis; type: cell-based
Procedure, shortened: (§4)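 Cells cultured in DMEM or RPMI 1640 with 10% FBS and 1% penicillin-streptomycin, 37 °C, 5% CO2; exposed to 1 μM compound for 48 h. Lysates run on SDS-PAGE and transferred to nitrocellulose. Blocked 2 h in 5% skim milk, primary antibody overnight at 4 °C, then secondary antibody. Chemiluminescent detection of PRC2 subunits and H3K27me3.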

[10] = target: T1, Protein cereblon/Histone-lysine N-methyltransferase EZH2 (Homo sapiens); test: PROTAC activity at CRBN E3 ligase/EZH2 in PRC2 complex in human WSUDLCL2 cells assessed as induction of RbAp48 degradation at 1 uM incubated for 48 hrs by Western blot analysis relative to control; type: cell-based
Procedure, shortened: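 WSU-DLCL-2 cells treated 48 h (1 μM for the single-concentration screen), lysed; SDS-PAGE, nitrocellulose transfer, 5% milk block, primary antibody 4 °C overnight, chemiluminescence. Bands quantified by densitometry, normalized to GAPDH, expressed relative to DMSO-treated cells; mean ± SD of three independent experiments, t-test.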

[11] = test system: WSUDLCL2; test: Inhibition of PRC2 in human WSUDLCL2 cells assessed as suppression H3K27 dimethylation at 10 uM incubated for 48 hrs by Western blot analysis; type: cell-based; procedure, shortened: as §3
[12] = test system: WSUDLCL2; test: Antiproliferative activity against human WSUDLCL2 cells harboring EZH2-Y641F mutant assessed as inhibition of cell growth at 10 uM incubated for 9 days by optical microscopic analysis; type: functional, cell-based; conditions: time 9.0 day
Procedure, shortened: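 WSU-DLCL-2 cells seeded at 5 × 10³ per well, incubated 24 h, then exposed to 10 μM compound for 9 days with medium refreshed. Cells photographed and counted on days 1, 3, 5, 7 and 9. Mean SD of three independent experiments, t-test versus DMSO.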

[13] = target: T1, Protein cereblon/Histone-lysine N-methyltransferase EZH2 (Homo sapiens); test: PROTAC activity at CRBN E3 ligase/EZH2 in PRC2 complex in human WSUDLCL2 cells assessed as induction of EZH2 degradation by measuring reduction in EZH2 protein level at 1 uM measured after 48 to 72 hrs by Western blot analysis; type: cell-based; conditions: time 48-72 hrs
[14] = target: T1, Protein cereblon/Histone-lysine N-methyltransferase EZH2 (Homo sapiens); test: PROTAC activity at CRBN E3 ligase/EZH2 in PRC2 complex in human SK-OV-3 cells assessed as induction of SUZ12 degradation by measuring reduction in SUZ12 protein level at 1 uM incubated for 48 hrs by Western blot analysis; type: cell-based; procedure, shortened: as §4
[15] = target: T1, Protein cereblon/Histone-lysine N-methyltransferase EZH2 (Homo sapiens); test: PROTAC activity at CRBN E3 ligase/EZH2 in PRC2 complex in human WSUDLCL2 cells assessed as effect on EED mRNA expression at 1 uM incubated for 48 hrs by RT-qPCR analysis; type: cell-based; procedure, shortened: as §1
[16] = target: T1, Protein cereblon/Histone-lysine N-methyltransferase EZH2 (Homo sapiens); test: PROTAC activity at CRBN E3 ligase/EZH2 in PRC2 complex in human DU-145 cells assessed as induction of RbAp48 degradation by measuring reduction in RbAp48 protein level at 1 uM incubated for 48 hrs by Western blot analysis; type: cell-based
Procedure, shortened: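 Cancer cell lines exposed to 1 μM compound for 48 h. Lysates immunoblotted (SDS-PAGE, nitrocellulose, 5% milk block, primary antibody overnight at 4 °C) for EZH2, SUZ12, EED, RbAp48 and H3K27me3. Bands quantified by densitometry and normalized to GAPDH.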

[17] = target: T1, Protein cereblon/Histone-lysine N-methyltransferase EZH2 (Homo sapiens); test: PROTAC activity at CRBN E3 ligase/EZH2 in PRC2 complex in human WSUDLCL2 cells assessed as downregulation of EZH2 expression at 1 uM pretreated with GSK126 for 4 hrs followed by compound addition and measured after 48 hrs by Western blot analysis; type: cell-based; procedure, shortened: as §2
[18] = target: T1, Protein cereblon/Histone-lysine N-methyltransferase EZH2 (Homo sapiens); test: PROTAC activity at CRBN E3 ligase/EZH2 in PRC2 complex in human WSUDLCL2 cells assessed as downregulation of RbAp48 expression at 1 uM pretreated with lenalidomide for 4 hrs followed by compound addition and measured after 48 hrs by Western blot analysis; type: cell-based; procedure, shortened: as §2

- Activity [1]: Active
- IC50 [2]: 2.7 nM
- Activity [4]: inactive
- Activity [5]: Active
- Activity [8]: inactive
- Activity [9]: Active
- Activity [10]: 74%
- Activity [13]: Active
- Activity [14]: Active
- Activity [15]: inactive
- Activity [16]: Active
- Activity [17]: inactive
- Activity [18]: inactive
SMILES: CCN(c1cc(-c2ccc(CN3CCN(CCCCCCCOc4cccc5c4C(=O)N(C4CCC(=O)NC4=O)C5=O)CC3)cc2)cc(C(=O)NCc2c(C)cc(C)[nH]c2=O)c1C)C1CCOCC1 (stereo not drawn)
- IC50 [3]: 3690 nM
- inhibition [6]: Active
- Activity [7]: Active
- inhibition [11]: Active
- Activity [12]: Active
